Source: PubChem (several laboratories)
FXN GAA850 act – frataxin GAA850 promoter activation. HEK293 lucGAA850 FXN promoter luciferase reporter, 24 h; percent of 10 µM SAHA response. activation, % at 6 µM. 360,000 compounds, 0.56% hits. AID 540364;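 active means activation above the average of all compounds screened plus 3 SD, cutoff fixed separately per campaign, cut at about 7.5% in these data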;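 further: 0% = DMSO wells and 100% = 10 µM SAHA wells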
UPR CHOP act – apoptotic UPR (CHOP) activation; CHO-CHOP luciferase reporter, luminescence; percent of tunicamycin response over DMSO baseline; AID 449763; activation, % at 10 µM; 330,000 compounds, 0.34% hits;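 active means at 10 µM dose, activation of 40% or more, normalized to positive control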;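 further: 100% = tunicamycin at 10 µg/mL and 0% = DMSO alone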
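Material: CHO-CHOP cells, stable luciferase reporter of PERK-eIF2a-CHOP signalling; quantity: 500 reporter cells seeded per well; buffer or medium: F12 medium containing 10% fetal bovine serum; compound: one dose, 10 µM in 0.5% DMSO; incubation: 6 h compound treatment, 37 °C; measured by: Steady-Glo luciferase luminescence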
UPR XBP1 act – adaptive UPR (XBP1) activation; CHO-XBP1 luciferase reporter, IRE1-XBP1 UPR activation, luminescence; percent of tunicamycin response, DMSO as zero; activation, % at 20 µM; 330,000 compounds, 0.33% hits; AID 463104;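 active means versus positive control, 20 µM dose yields 30% or more activation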;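 further: 100% = tunicamycin at 10 µg/mL and 0% = DMSO only wells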
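Signal: luciferase luminescence; Assay system: CHO-XBP1 luciferase reporter cells; Amount: one thousand reporter cells per well; Dosing: 20 µM single concentration, DMSO 1%; Benchmarks: high control tunicamycin 10 µg/mL final, low control DMSO vehicle only; Schedule: 6 h compound exposure at 37 °C, 5% CO2; Evaluation: percent activation relative to tunicamycin reference.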
CHOP inh – CHOP inhibition in unfolded protein response. AID 2732. CHO-K1 CHOP-promoter luciferase, tunicamycin-induced, 15-18 h. inhibition, % at 10 µM. 220,000 compounds, 3.8% hits;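 active means compounds that reduced the stress-induced luciferase reporter signal by more than about 70% of percent inhibition, limit read from the data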;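 further: 0% = tunicamycin plus vehicle and 100% = wells without tunicamycin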
GAA30 counter – GAA30 FXN promoter activation counter-screen; shares compounds with FXN GAA850 act; HEK293 lucGAA30 FXN promoter luciferase, 24 h; DMSO = 0%, 5 µM ipriflavone = 100%; activation, % at 6 µM; 1,900 compounds, 66% hits; AID 588350;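 active means mean activation above the mean of solvent-only control wells plus 3 SD, cut at about 22% in these data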;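 further: counterscreen of GAA850 promoter hits where activity marks nonselective or luminescence artifacts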
GAA850 confirm – confirmation of GAA850 frataxin (FXN) promoter activators; shares compounds with FXN GAA850 act; HEK293 lucGAA850 FXN promoter luciferase reporter, 24 h; 100% = activation by SAHA; activation, % at 6 µM; 1,900 compounds, 86% hits; AID 588351;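 active means mean activation above a set limit taken from the primary screen, cut at about 8% in these data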;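 further: 0% = DMSO wells and 100% = 10 µM SAHA wells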
The depositor's hits bear a star; · = no result given. This excerpt belongs to a sample that is enriched for hits.

SMILES | FXN GAA850 act | UPR CHOP act | UPR XBP1 act | CHOP inh | GAA30 counter | GAA850 confirm
Cc1cnc(N=Nc2ccccc2)[nH]1 | 7.7* | · | · | · | 100.5* | 27.9*
C[C@@H]1CCCCO[C@H](CN(C)Cc2ccc3c(c2)OCO3)[C@@H](C)CN([C@H](C)CO)C(=O)c2cc(NC(=O)c3ccccc3)ccc2O1 | -4.1 | · | · | · | · | ·
COc1ccc(NC(=O)c2ccco2)cc1NC(=O)c1cccs1 | 9.4* | 1.8 | 1.1 | 7.9 | 22.6* | 7.2
O=C(Nc1ccc(Br)cc1Cl)c1ccc2c(=O)n3c(nc2c1)CCC3 | 7.9* | 4.8 | 8.0 | · | 87.5* | 23.4*
Cc1nc(-c2nc(-c3c(C(=O)NN)noc3C)cs2)cs1 | 8.3* | 2.4 | 3.5 | 3.2 | 87.9* | 26.8*
CC(=O)C1=C(O)C(=CC=Cc2ccccc2)OC1=O | 1.0 | · | · | · | · | ·
C=C(C)COc1ccc(-c2nc(N)ncc2-c2ccc(Br)cc2)c(O)c1 | 3.1 | 1.3 | -2.3 | · | · | ·
COc1ccc(C(=O)N/C(=C\c2ccc(Cl)cc2)C(=O)NCc2ccncc2)cc1 | 0.7 | · | · | · | · | ·
CN1/C(=C\C(=S)NC(=O)c2ccccc2Cl)C(C)(C)c2ccccc21 | 2.7 | 4.4 | 0.9 | 21.6 | · | ·
Fc1cccc(/C=N/Nc2cc(N3CCOCC3)ncn2)c1 | 9.3* | 2.6 | -5.4 | · | 127.4* | 98.6*
CSc1ncnc2c1ncn2CCCN[C@H](C)c1cccc2ccccc12 | 9.6* | · | · | · | 19.0 | 9.8*
COC(=O)c1c(NC(=O)CN2CCC3(O)CCCCC3C2c2cc(OC)ccc2OC)sc(C)c1C (configuration not stated) | 11.8* | 0.7 | 2.4 | 45.7 | -0.4 | 9.9*
COc1ccccc1Nc1nc(Cl)c(C=O)s1 | 11.5* | 2.5 | 1.1 | -5.5 | 52.7* | 46.8*
Cc1nc(NC(=O)c2ccccc2)sc1-c1cc(C(=O)N2CCOCC2)nn1Cc1ccccc1 | 0.4 | · | · | · | · | ·
COC(=O)c1c(NC(=O)CC2Nc3cc(C)c(C)cc3NC2=O)sc(C)c1C (configuration not stated) | 2.6 | 2.4 | 0.6 | 21.1 | · | ·
CC1(C(=O)NS(=O)(=O)C2CC2)CCN(C(=O)c2c(F)cccc2F)C1 (configuration not stated) | 0.9 | · | · | · | · | ·
COCCNC(=O)C1CCCN(C(=O)c2ccc(SC(F)(F)F)cc2)CC1 (configuration not stated) | -1.5 | · | · | · | · | ·
CCCC(CC)Sc1nc2c([nH]1)c(=S)n(C)c(=O)n2C (configuration not stated) | 15.0* | · | · | · | 17.3 | 13.8*
CCOc1ccccc1NC1c2ccccc2C(=O)N1c1ccc(C)cn1 (configuration not stated) | 1.1 | 1.2 | -0.6 | 51.3 | · | ·
CC(C)c1ccc(NC(=O)c2ccc(Br)o2)cc1 | -0.7 | 3.2 | -0.5 | 18.5 | · | ·
Cc1ccc2nc3ccc(N4CCN(C)CC4)nn3c(=O)c2c1 | 8.2* | -1.5 | -3.2 | -13.0 | 115.6* | 34.4*
Nc1nc(N)c2cc(CNc3ccc(Cl)c(Cl)c3)ccc2n1 | -7.5 | · | · | · | · | ·
COc1ccc(N2C(=O)N3[C@H](c4ccc(Cl)cc4)[C@@H]4C(=O)N(C5CCCCC5)C(=O)[C@@H]4[C@]3(Cc3ccc(Cl)cc3)C2=O)cc1 | 7.9* | 1.6 | -1.6 | · | 31.3* | 12.0*
COc1ccc(C2=Nn3c(nnc3-c3cccnc3)SC2)cc1OC | 14.6* | 0.6 | 15.2 | · | 31.5* | 19.9*
CCc1ccccc1Nc1nc(N)nc(CSCC(=O)Nc2ccc(C)c(C)c2)n1 | 11.9* | -1.8 | 0.2 | 39.9 | 30.4* | 15.5*
SMILES | FXN GAA850 act | UPR CHOP act | UPR XBP1 act | CHOP inh | GAA30 counter | GAA850 confirm
C[C@H]1CCCCO[C@H](CN(C)C(=O)C2CCCCC2)[C@@H](C)CN([C@@H](C)CO)C(=O)c2cc(NC(=O)NC3CCCCC3)ccc2O1 | -1.7 | · | · | · | · | ·
COc1cc(C(=O)N(C)C2CCCCC2)cc(OC)c1OC | -0.4 | · | · | · | · | ·
CCc1nc2ccc(C(=O)Nc3ccc(OC)c(OC)c3)cn2c1N(C)CCC(C)C | 0.4 | · | · | · | · | ·
O=S(=O)(NC1CC1)c1ccc(S(=O)(=O)N2CCN3CCCC3C2)cc1 (configuration not stated) | -1.3 | -2.0 | -2.1 | 6.8 | · | ·
CCOC(=O)C(=O)/C(C#N)=C/Nc1ccccc1 | 2.0 | -2.3 | -2.6 | 13.6 | · | ·
CCOc1cccc2sc(N(CCCN(C)C)C(=O)c3ccc(S(=O)(=O)N(C)Cc4ccccc4)cc3)nc12 | -2.9 | 4.6 | 27.3 | · | · | ·
O=C(Nc1ccc(N2CCOCC2)c(Cl)c1)c1ccc([N+](=O)[O-])o1 | 11.2* | · | · | -50.5 | 117.6* | 56.0*
CC(C)c1ccc(NC(=O)c2cccc(Br)c2)cc1 | 8.2* | 4.0 | 5.0 | 84.3* | 109.9* | 49.3*
N#Cc1c(NC(=O)CSc2nc(N)cc(=O)[nH]2)sc2c1CCCCCC2 | 4.7 | 2.2 | 2.5 | · | · | ·
CCCCSc1nc2c([nH]1)c(=S)n(C)c(=O)n2C | 19.2* | · | · | · | 13.7 | 15.1*
Cc1c(CCOC(=O)c2cc([N+](=O)[O-])cc([N+](=O)[O-])c2)sc[n+]1CC(=O)c1ccccc1 | 0.1 | 0.1 | 0.3 | 15.7 | · | ·
CC(C)CCn1c(SCC(N)=O)nc2c1c(=O)n(C)c(=O)n2C | 10.9* | 1.0 | 0.2 | -8.5 | 18.3 | 9.7*
COc1ccc(NC(=O)Cn2c(=O)n(-c3ccccc3)c(=O)c3oc4ccccc4c32)c(OC)c1 | -2.8 | 2.1 | -1.9 | -6.0 | · | ·
O=C(NCc1cc2ccccc2[nH]1)C1CCC(=O)N(CC2CCCCC2)C1 (configuration not stated) | 2.2 | · | · | · | · | ·
Cc1cc(C)cc(C(O)c2ncc(-c3ccccc3F)[nH]2)c1 (configuration not stated) | 1.1 | · | · | · | · | ·
Cc1ccc(C(O)c2ncc(-c3cccc(C(F)(F)F)c3)[nH]2)cc1F (configuration not stated) | 0.7 | · | · | · | · | ·
O=C(Nc1ccc(N2CCOCC2)c(C(=O)O)c1)c1ccco1 | · | · | · | 4.5 | · | ·
COc1ccc(OCCNC(=O)c2ccc3nc(C)c(N(C)C(=O)CCc4ccccc4)n3c2)cc1 | -0.8 | · | · | · | · | ·
O=C(Cc1ccccc1)Nc1scc(-c2ccccc2)c1C(=O)N1CCOCC1 | 2.0 | 1.2 | 0.8 | 1.8 | · | ·
CCOC(=O)C1=C(N)Oc2ccc3ccccc3c2C1c1ccc(O)cc1 (configuration not stated) | 2.2 | -2.1 | -2.3 | · | · | ·
COc1ccc(/C=C/S(=O)(=O)NCc2ccccc2)cc1OC | 7.8* | -1.9 | -1.6 | 8.3 | 20.4 | 8.2*
O=[N+]([O-])c1c(Nc2ccccc2O)cc(Cl)c2nonc12 | 10.8* | -8.5 | -10.6 | · | -78.6 | -7.9
COc1cc(C(O)c2nc(-c3cccc(C(F)(F)F)c3)cs2)ccc1F (configuration not stated) | 0.3 | · | · | · | · | ·
CCOC(=O)c1c(C)[nH]c(C(=O)OCCOc2ccccc2C)c1C | 9.5* | · | · | 74.3* | 98.1* | 25.8*
COc1ccc(CC(=O)Nc2ccccc2N2CCCC2)cc1 | 0.1 | 1.6 | 0.2 | · | · | ·
